Reference: ChEMBL document CHEMBL1126317, “2-(aminoalkyl)-5-nitropyrazolo[3,4,5-kl]acridines, a new class of anticancer agents” (1992)
Active and inactive are the calls of the source. The calls are words filed in the database; no cut-off is given here.

What was measured:
Mus musculus [1] = assay: In vivo antitumor activity of the compound(ip, 3.12 mg/kg for 5 days) against CD2F1 mice implanted intraperitoneally with P388 leukemia cells; Day 30 survivors=2/6; type: functional; conditions: route intraperitoneal
L1210 [2] = assay: In vitro antitumor activity against L1210 leukemia cell line.; type: functional; conditions: Mus musculus, read-out: ID50 (the source's name)
Mus musculus [3] = assay: In vivo antitumor activity of the compound(ip, 3.12 mg/kg for 5 days) against CD2F1 mice implanted intraperitoneally with P388 leukemia cells.; type: functional; conditions: route intraperitoneal
Mus musculus [4] = assay: In vivo antitumor activity of the compound(ip, 50 mg/kg for 5 days) against CD2F1 mice implanted intraperitoneally with P388 leukemia cells.; type: functional; conditions: route intraperitoneal
Mus musculus [5] = assay: In vivo antitumor activity of the compound(ip, 100 mg/kg for 5 days) against CD2F1 mice implanted intraperitoneally with P388 leukemia cells.; type: functional; conditions: route intraperitoneal
Mus musculus [6] = assay: In vivo antitumor activity of the compound(ip, 25 mg/kg for 5 days) against CD2F1 mice implanted intraperitoneally with P388 leukemia cells.; type: functional; conditions: route intraperitoneal
Mus musculus [7] = assay: In vivo antitumor activity of the compound(ip, 12.5 mg/kg for 5 days) against CD2F1 mice implanted intraperitoneally with P388 leukemia cells.; type: functional; conditions: route intraperitoneal
Mus musculus [8] = assay: In vivo antitumor activity of the compound(ip, 6.25 mg/kg for 5 days) against CD2F1 mice implanted intraperitoneally with P388 leukemia cells.; type: functional; conditions: route intraperitoneal
Mus musculus [9] = assay: In vivo antitumor activity of the compound(ip, 6.25 mg/kg for 5 days) against CD2F1 mice implanted intraperitoneally with P388 leukemia cells; Day 30 survivors=1/6; type: functional; conditions: route intraperitoneal
[10] = Ratio of the ID50's showing antitumor activity against HCT-8 and L1210 leukemia cell lines.; type: functional
Outline: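 Ratio taken as ID50 in HCT-8 cells divided by ID50 in L1210 cells, both ID50s expressed as molar concentrations.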

HCT-8 [11] = assay: In vitro antitumor activity against HCT-8 colon cancer cell line.; type: functional; conditions: Homo sapiens, read-out: ID50 (the source's name)
Mus musculus [12] = assay: In vivo antitumor activity of the compound(ip, 3.12 mg/kg for 5 days) against CD2F1 mice implanted intraperitoneally with P388 leukemia cells; Day 30 survivors=3/6; type: functional; conditions: route intraperitoneal
Mus musculus [13] = assay: In vivo antitumor activity of the compound(ip, 12.5 mg/kg for 5 days) against CD2F1 mice implanted intraperitoneally with P388 leukemia cells; Day 30 survivors=1/6; type: functional; conditions: route intraperitoneal
Mus musculus [14] = assay: In vivo antitumor activity of the compound(ip, 50 mg/kg for 5 days) against CD2F1 mice implanted intraperitoneally with P388 leukemia cells; Day 30 survivors=3/6; type: functional; conditions: route intraperitoneal
Mus musculus [15] = assay: In vivo antitumor activity of the compound(ip, 25 mg/kg for 5 days) against CD2F1 mice implanted intraperitoneally with P388 leukemia cells; Day 30 survivors=1/6; type: functional; conditions: route intraperitoneal
HCT-8 [16] = assay: In vitro antitumor activity against HCT-8 human colon line; IA= Inactive; type: functional, cell-based
L1210 [17] = assay: In vitro antitumor activity against L1210 leukemia cell line; IA= Inactive; type: functional, cell-based; conditions: Mus musculus
Mus musculus [18] = assay: In vivo antitumor activity of the compound(ip, 50 mg/kg for 5 days) against CD2F1 mice implanted intraperitoneally with P388 leukemia cells; Day 30 survivors=1/6; type: functional; conditions: route intraperitoneal

SMILES: CN(C)CCN1Nc2c3cc(OC(=O)C(C)(C)C)ccc3nc3c([N+](=O)[O-])ccc1c23.CS(=O)(=O)O
- Activity (Mus musculus [1]): 2
- IC50 (L1210 [2]): 0.0029 µM
- T/C (Mus musculus [3]): 236%

SMILES: CCN(CC)CCN1Nc2c3cc(OC)cc(OC)c3nc3c([N+](=O)[O-])ccc1c23.CS(=O)(=O)O
- IC50 (L1210 [2]): 0.76 µM
- T/C (Mus musculus [4]): 88%

SMILES: CCN(CC)CCN1Nc2c3cc(OC)c(OC)cc3nc3c([N+](=O)[O-])ccc1c23.CS(=O)(=O)O
- IC50 (L1210 [2]): 1.1 µM
- T/C (Mus musculus [5]): 126%

SMILES: CCN(CC)CCN1Nc2c3ccc(O)cc3nc3c([N+](=O)[O-])ccc1c23.CS(=O)(=O)O
- IC50 (L1210 [2]): 0.083 µM
- T/C (Mus musculus [6]): 130%

SMILES: CCN(CC)CCN1Nc2c3cccc(OC)c3nc3c([N+](=O)[O-])ccc1c23.CS(=O)(=O)O
- IC50 (L1210 [2]): 0.64 µM
- T/C (Mus musculus [5]): 111%

SMILES: CCN(CC)CCN1Nc2c3ccc(OCc4ccccc4)cc3nc3c([N+](=O)[O-])ccc1c23.CS(=O)(=O)O
- IC50 (L1210 [2]): 0.18 µM
- T/C (Mus musculus [7]): 87%

SMILES: CCN(CC)CCN1Nc2c3cc(C)ccc3nc3c([N+](=O)[O-])ccc1c23.CS(=O)(=O)O
- IC50 (L1210 [2]): 0.86 µM
- T/C (Mus musculus [5]): 136%

SMILES: CCCCOc1ccc2c(c1)-c1nn(CCNCCO)c3ccc([N+](=O)[O-])c(c13)N2.CS(=O)(=O)O
- IC50 (L1210 [2]): 0.65 µM
- T/C (Mus musculus [7]): 175%

SMILES: Cl.O=[N+]([O-])c1ccc2c3c(c4ccccc4nc13)NN2CCNCCO
- IC50 (L1210 [2]): 0.22 µM
- T/C (Mus musculus [6]): 235%

SMILES: COc1ccc2c(c1Cl)-c1nn(CCCN(C)C)c3ccc([N+](=O)[O-])c(c13)N2.CS(=O)(=O)O
- IC50 (L1210 [2]): 0.1 µM
- T/C (Mus musculus [8]): 221%
- Activity (Mus musculus [9]): 1

SMILES: CN(C)CCCN1Nc2c3cc(O)ccc3nc3c([N+](=O)[O-])ccc1c23.CS(=O)(=O)O
- IC50 (L1210 [2]): 0.0018 µM
- T/C (Mus musculus [3]): 270%
- Ratio [10]: 6.7
- IC50 (HCT-8 [11]): 0.012 µM
- Activity (Mus musculus [12]): 3

SMILES: CN(C)CCCN1Nc2c3ccccc3nc3c([N+](=O)[O-])ccc1c23.CS(=O)(=O)O
- IC50 (L1210 [2]): 0.19 µM
- Activity (Mus musculus [13]): 1
- T/C (Mus musculus [7]): 214%

SMILES: CCN(CC)CCN1Nc2c3ccccc3nc3c([N+](=O)[O-])ccc1c23.CS(=O)(=O)O
- IC50 (L1210 [2]): 0.19 µM
- T/C (Mus musculus [8]): 165%

SMILES: CC(=O)Oc1ccc2nc3c([N+](=O)[O-])ccc4c3c(c2c1)NN4CCN(C)C.CS(=O)(=O)O
- IC50 (L1210 [2]): 0.0012 µM
- T/C (Mus musculus [3]): 265%
- Activity (Mus musculus [12]): 3

SMILES: COc1cc(OC)c2c(c1)-c1nn(CCN(C)C)c3ccc([N+](=O)[O-])c(c13)N2
- IC50 (L1210 [2]): 0.21 µM

SMILES: COc1ccc2c(c1)-c1nn(CCN(C)C)c3ccc([N+](=O)[O-])c(c13)N2.CS(=O)(=O)O
- IC50 (L1210 [2]): 0.4 µM
- Activity (Mus musculus [14]): 3

SMILES: CCN(CC)CCN1Nc2c3cc(SC)ccc3nc3c([N+](=O)[O-])ccc1c23.CS(=O)(=O)O
- IC50 (L1210 [2]): 1.1 µM
- T/C (Mus musculus [4]): 114%
- Ratio [10]: 0.32
- IC50 (HCT-8 [11]): 0.35 µM

SMILES: CCN(CC)CCN1Nc2c3cc(N(C)C)ccc3nc3c([N+](=O)[O-])ccc1c23.CS(=O)(=O)O
- IC50 (L1210 [2]): 0.9 µM
- Activity (Mus musculus [15]): 1
- T/C (Mus musculus [6]): 178%

SMILES: CCOc1ccc2c(c1)-c1nn(CCN(CC)CC)c3ccc([N+](=O)[O-])c(c13)N2.CS(=O)(=O)O
- IC50 (L1210 [2]): 0.79 µM
- T/C (Mus musculus [7]): 220%

SMILES: CN(C)CCCN1Nc2c3ccc(O)cc3nc3c([N+](=O)[O-])ccc1c23.Cl
- IC50 (L1210 [2]): 6.7 µM
- T/C (Mus musculus [4]): 140%

SMILES: CCN(CC)CCN1Nc2c3c(OC)cc(OC)cc3nc3c([N+](=O)[O-])ccc1c23.CS(=O)(=O)O
- IC50 (L1210 [2]): 0.49 µM
- T/C (Mus musculus [4]): 94%

SMILES: COc1ccc2c(c1)-c1nn(CCCl)c3ccc([N+](=O)[O-])c(c13)N2
- ID50 (HCT-8 [16]): inactive
- ID50 (L1210 [17]): inactive

SMILES: CCN(CC)CCCN1Nc2c3cc(OC)ccc3nc3c([N+](=O)[O-])ccc1c23.CS(=O)(=O)O
- IC50 (L1210 [2]): 1.3 µM
- T/C (Mus musculus [6]): 210%

SMILES: CCNCCN1Nc2c3cc(OC)ccc3nc3c([N+](=O)[O-])ccc1c23.CS(=O)(=O)O
- IC50 (L1210 [2]): 0.21 µM
- T/C (Mus musculus [4]): 240%
- Ratio [10]: 0.57
- IC50 (HCT-8 [11]): 0.12 µM
- Activity (Mus musculus [18]): 1
